Source: ChEMBL document CHEMBL1158372, “Design, synthesis, and biological evaluation of novel triazole derivatives as inhibitors of cytochrome P450 14alpha-demethylase” (2009)
In brackets after ≈: the same amount, converted by molar mass.

How the values were obtained:
Type in all cases: functional
Candida albicans = assay: Antifungal activity against Candida albicans ATCC 76615 after 24 hrs by micro-broth dilution method; conditions: ATCC 76615, 24 h
Method in brief: (§1)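 NCCLS (M27-A2) broth microdilution in 96-well format. Compounds in DMSO, serially diluted in growth medium, inoculated, incubated at 35 °C, and read at 24 h (C. albicans ATCC76615) or 72 h (Cry. neoformans ATCC32609). MIC80 is the first well with about 80% less growth than the drug-free well. Three independent runs per agent; the mean of replicates is reported.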

Trichophyton rubrum = assay: Antifungal activity against Trichophyton rubrum by micro-broth dilution method
Method in brief: (§2)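 Broth microdilution in 96-well plates following the NCCLS method. DMSO solutions of test agents were serially diluted in growth medium, inoculated, and incubated at 35 °C. MIC80 is the first well showing roughly 80% growth reduction versus the drug-free control. C. albicans ATCC76615 and Cry. neoformans ATCC32609 served as quality-control strains. Each test was done three times; the mean of replicates is reported.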

Cryptococcus neoformans = assay: Antifungal activity against Cryptococcus neoformans ATCC 32609 after 72 hrs by micro-broth dilution method; conditions: ATCC 32609, 72 h; method in brief: as §1
Aspergillus fumigatus = assay: Antifungal activity against Aspergillus fumigatus by micro-broth dilution method; method in brief: as §2
Nannizzia gypsea = assay: Antifungal activity against Microsporum gypseum by micro-broth dilution method; method in brief: as §2
Candida parapsilosis = assay: Antifungal activity against Candida parapsilosis by micro-broth dilution method; conditions: Lodderomyces parapsilosis; method in brief: as §2
Pichia kudriavzevii = assay: Antifungal activity against Candida krusei by micro-broth dilution method; method in brief: as §2
Candida tropicalis = assay: Antifungal activity against Candida tropicalis by micro-broth dilution method; method in brief: as §2

SMILES	MIC80 (Candida albicans)	MIC80 (Trichophyton rubrum)	MIC80 (Cryptococcus neoformans)	MIC80 (Aspergillus fumigatus)	MIC80 (Nannizzia gypsea)	MIC80 (Candida parapsilosis)	MIC80 (Pichia kudriavzevii)	MIC80 (Candida tropicalis)
C=CCN(Cc1ccc(C(=O)Oc2ccccc2C(=O)OC)cc1)CC(O)(Cn1cncn1)c1ccc(F)cc1F (stereo not drawn)	0.0625 µg/mL (≈ 0.111 µM)	64 µg/mL (≈ 114 µM)	> 64 µg/mL	> 64 µg/mL	4 µg/mL (≈ 7.11 µM)	4 µg/mL (≈ 7.11 µM)	16 µg/mL (≈ 28.4 µM)	16 µg/mL (≈ 28.4 µM)
C=CCN(Cc1cccc(Cl)c1)CC(O)(Cn1cncn1)c1ccc(F)cc1F (stereo not drawn)	0.0156 µg/mL (≈ 0.0372 µM)	1 µg/mL (≈ 2.39 µM)	0.25 µg/mL (≈ 0.597 µM)	> 64 µg/mL	0.0625 µg/mL (≈ 0.149 µM)	0.25 µg/mL (≈ 0.597 µM)	0.0625 µg/mL (≈ 0.149 µM)	0.0625 µg/mL (≈ 0.149 µM)
C=CCN(Cc1ccc([N+](=O)[O-])cc1)CC(O)(Cn1cncn1)c1ccc(F)cc1F (stereo not drawn)	0.0156 µg/mL (≈ 0.0363 µM)	0.25 µg/mL (≈ 0.582 µM)	0.25 µg/mL (≈ 0.582 µM)	> 64 µg/mL	0.0156 µg/mL (≈ 0.0363 µM)	0.0625 µg/mL (≈ 0.146 µM)	0.0625 µg/mL (≈ 0.146 µM)	0.25 µg/mL (≈ 0.582 µM)
CC(=O)N1CCN(c2ccc(OCC3COC(Cn4ccnc4)(c4ccc(Cl)cc4Cl)O3)cc2)CC1 (stereo not drawn) [KETOCONAZOLE]	0.0156 µg/mL (≈ 0.0294 µM)	0.0625 µg/mL (≈ 0.118 µM)	0.0625 µg/mL (≈ 0.118 µM)	1 µg/mL (≈ 1.88 µM)	0.0156 µg/mL (≈ 0.0294 µM)	0.0625 µg/mL (≈ 0.118 µM)	0.25 µg/mL (≈ 0.47 µM)	0.0625 µg/mL (≈ 0.118 µM)
C=CCN(Cc1ccccc1Br)CC(O)(Cn1cncn1)c1ccc(F)cc1F (stereo not drawn)	0.0625 µg/mL (≈ 0.135 µM)	0.25 µg/mL (≈ 0.54 µM)	0.25 µg/mL (≈ 0.54 µM)	> 64 µg/mL	0.0156 µg/mL (≈ 0.0337 µM)	0.25 µg/mL (≈ 0.54 µM)	0.25 µg/mL (≈ 0.54 µM)	0.0625 µg/mL (≈ 0.135 µM)
C=CCN(Cc1ccc(C(=O)Oc2ccc(C(=O)OCCC)cc2)cc1)CC(O)(Cn1cncn1)c1ccc(F)cc1F (stereo not drawn)	1 µg/mL (≈ 1.69 µM)	1 µg/mL (≈ 1.69 µM)	4 µg/mL (≈ 6.77 µM)	> 64 µg/mL	1 µg/mL (≈ 1.69 µM)	0.25 µg/mL (≈ 0.423 µM)	4 µg/mL (≈ 6.77 µM)	0.25 µg/mL (≈ 0.423 µM)
C=CCN(Cc1ccc(Cl)cc1Cl)CC(O)(Cn1cncn1)c1ccc(F)cc1F (stereo not drawn)	1 µg/mL (≈ 2.21 µM)	1 µg/mL (≈ 2.21 µM)	1 µg/mL (≈ 2.21 µM)	16 µg/mL (≈ 35.3 µM)	1 µg/mL (≈ 2.21 µM)	0.25 µg/mL (≈ 0.551 µM)	0.25 µg/mL (≈ 0.551 µM)	0.25 µg/mL (≈ 0.551 µM)
C=CCN(Cc1ccc(C(=O)OC(C)C)cc1)CC(O)(Cn1cncn1)c1ccc(F)cc1F (stereo not drawn)	0.25 µg/mL (≈ 0.531 µM)	1 µg/mL (≈ 2.13 µM)	1 µg/mL (≈ 2.13 µM)	> 64 µg/mL	0.0156 µg/mL (≈ 0.0332 µM)	1 µg/mL (≈ 2.13 µM)	0.25 µg/mL (≈ 0.531 µM)	1 µg/mL (≈ 2.13 µM)
C[C@@H]1[C@H](O)[C@@H](C)/C=C/C=C/C=C/C=C/C=C/C=C/C=C/[C@H](O[C@@H]2O[C@H](C)[C@@H](O)[C@H](N)[C@@H]2O)C[C@@H]2O[C@](O)(C[C@@H](O)C[C@@H](O)[C@H](O)CC[C@@H](O)C[C@@H](O)CC(=O)O[C@H]1C)C[C@H](O)[C@H]2C(=O)O [AMPHOTERICIN B]	2 µg/mL (≈ 2.16 µM)	2 µg/mL (≈ 2.16 µM)	2 µg/mL (≈ 2.16 µM)	64 µg/mL (≈ 69.3 µM)	2 µg/mL (≈ 2.16 µM)	2 µg/mL (≈ 2.16 µM)	2 µg/mL (≈ 2.16 µM)	2 µg/mL (≈ 2.16 µM)
C=CCN(Cc1ccc(C(=O)Oc2cccc([N+](=O)[O-])c2)cc1)CC(O)(Cn1cncn1)c1ccc(F)cc1F (stereo not drawn)	0.25 µg/mL (≈ 0.455 µM)	4 µg/mL (≈ 7.28 µM)	1 µg/mL (≈ 1.82 µM)	> 64 µg/mL	1 µg/mL (≈ 1.82 µM)	0.25 µg/mL (≈ 0.455 µM)	4 µg/mL (≈ 7.28 µM)	0.0625 µg/mL (≈ 0.114 µM)

The next lines start with the values.

MIC80 (Candida albicans)	MIC80 (Trichophyton rubrum)	MIC80 (Cryptococcus neoformans)	MIC80 (Aspergillus fumigatus)	MIC80 (Nannizzia gypsea)	MIC80 (Candida parapsilosis)	MIC80 (Pichia kudriavzevii)	MIC80 (Candida tropicalis)	SMILES
1 µg/mL (≈ 1.86 µM)	4 µg/mL (≈ 7.42 µM)	16 µg/mL (≈ 29.7 µM)	> 64 µg/mL	0.25 µg/mL (≈ 0.464 µM)	1 µg/mL (≈ 1.86 µM)	4 µg/mL (≈ 7.42 µM)	4 µg/mL (≈ 7.42 µM)	C=CCN(Cc1ccc(C(=O)Oc2ccc(Cl)cc2)cc1)CC(O)(Cn1cncn1)c1ccc(F)cc1F (stereo not drawn)
0.0156 µg/mL (≈ 0.0392 µM)	1 µg/mL (≈ 2.51 µM)	0.0625 µg/mL (≈ 0.157 µM)	> 64 µg/mL	0.0156 µg/mL (≈ 0.0392 µM)	0.25 µg/mL (≈ 0.627 µM)	0.0625 µg/mL (≈ 0.157 µM)	0.25 µg/mL (≈ 0.627 µM)	C=CCN(Cc1ccc(C)cc1)CC(O)(Cn1cncn1)c1ccc(F)cc1F (stereo not drawn)
0.0156 µg/mL (≈ 0.0372 µM)	1 µg/mL (≈ 2.39 µM)	0.25 µg/mL (≈ 0.597 µM)	> 64 µg/mL	0.0625 µg/mL (≈ 0.149 µM)	0.0625 µg/mL (≈ 0.149 µM)	0.0625 µg/mL (≈ 0.149 µM)	0.25 µg/mL (≈ 0.597 µM)	C=CCN(Cc1ccccc1Cl)CC(O)(Cn1cncn1)c1ccc(F)cc1F (stereo not drawn)
0.0039 µg/mL (≈ 0.0101 µM)	0.25 µg/mL (≈ 0.65 µM)	0.0625 µg/mL (≈ 0.163 µM)	> 64 µg/mL	0.0039 µg/mL (≈ 0.0101 µM)	0.0625 µg/mL (≈ 0.163 µM)	0.0625 µg/mL (≈ 0.163 µM)	0.0625 µg/mL (≈ 0.163 µM)	C=CCN(Cc1ccccc1)CC(O)(Cn1cncn1)c1ccc(F)cc1F (stereo not drawn)
0.25 µg/mL (≈ 0.516 µM)	1 µg/mL (≈ 2.06 µM)	1 µg/mL (≈ 2.06 µM)	> 64 µg/mL	1 µg/mL (≈ 2.06 µM)	1 µg/mL (≈ 2.06 µM)	1 µg/mL (≈ 2.06 µM)	1 µg/mL (≈ 2.06 µM)	C=CCN(Cc1ccc(C(=O)OCCCC)cc1)CC(O)(Cn1cncn1)c1ccc(F)cc1F (stereo not drawn)
0.0625 µg/mL (≈ 0.141 µM)	0.25 µg/mL (≈ 0.565 µM)	0.25 µg/mL (≈ 0.565 µM)	> 64 µg/mL	0.0156 µg/mL (≈ 0.0353 µM)	0.25 µg/mL (≈ 0.565 µM)	0.0625 µg/mL (≈ 0.141 µM)	0.0625 µg/mL (≈ 0.141 µM)	C=CCN(Cc1ccc(C(=O)OC)cc1)CC(O)(Cn1cncn1)c1ccc(F)cc1F (stereo not drawn)
